Measurements as given in ChEMBL document CHEMBL3259578, “Novel derivatives of 1-cyclohexyl-4-[3-(5-methoxy-1,2,3,4-tetrahydronaphthalen-1-yl)propyl]piperazine (PB28) with improved fluorescent and σ receptors binding properties” (J Med Chem, 2014).
Active and inactive are the calls of the source. No cut-off for these calls is given here.

What was measured:
[1] = Drug uptake in cytoplasm of human MCF7 cells at 100 to 500 nM after 45 mins by spinning disk confocal microscopy; type: ADME, cell-based; settings: mcf7, 0.75 h, 0.5 µM
Method in brief: (§1)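 MCF7 cells seeded in chamber slides 24 h ahead, treated 45 min with 100 or 500 nM ligand, fixed in 2% PFA for 30 min at 37 °C, washed with PBS. Spinning-disk confocal imaging, background-corrected; subcellular localization assessed, nuclear signal from pixel intensity profiles. Excitation 405, 488 or 561 nm depending on fluorophore.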

MCF7 [2] = assay: Cellular uptake in human MCF7 cells at 25 to 100 nmol/L after 45 mins […]; type: ADME, cell-based; settings: mcf7, 0.75 h
[3] = biological target: Sigma non-opioid intracellular receptor 1 (Cavia porcellus, UniProt Q60492); assay: Displacement of (+)-[3H]pentazocine from Dunkin guinea pig brain sigma 1 receptor
MCF7 [4] = assay: Cellular uptake in human MCF7 cells at 50 to 100 nM after 20 to 40 mins by spinning disk confocal microscopy; type: ADME, cell-based; settings: mcf7, 0.1 µM
Method in brief: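 Live and fixed MCF7 cells imaged by spinning-disk confocal microscopy from 50 nM ligand onward; intracellular fluorescence intensity followed over time after treatment. Excitation 405 nm […], 488 nm (green) or 561 nm (red channel), according to fluorophore.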

MCF7 [5] = assay: Binding affinity to sigma 2 receptor overexpressed in human MCF7 cells assessed as compound internalization by measuring cellular accumulation at 25 nmol/L after 45 mins by flow cytometry in presence of cis-1-cyclohexyl-4-[4-(2,6-difluorophenyl)cyclohexyl]piperazine; type: cell-based
[6] = Drug uptake in nucleus of human MCF7 cells at 500 nM after 45 mins by spinning disk confocal microscopy; type: ADME, cell-based; settings: mcf7, 0.75 h, 0.5 µM; method in brief: as §1
MCF7 [7] = assay: Binding affinity to sigma 2 receptor overexpressed in human MCF7 cells assessed as compound internalization by measuring cellular accumulation at 25 nmol/L after 45 mins by flow cytometry in presence of PB28; type: cell-based
[8] = Drug uptake in perinuclear region of human MCF7 cells at 100 nM after 45 mins by spinning disk confocal microscopy; type: ADME, cell-based; settings: mcf7, 0.75 h, 0.1 µM; method in brief: as §1
MCF7 [9] = assay: Binding affinity to sigma 2 receptor in human MCF7 cells at 100 nmol/L after 45 mins by FACS analysis in presence of DTG and (+)-pentazocine; type: cell-based
[10] = Drug uptake in vesicle of human MCF7 cells at 100 to 500 nM after 45 mins by spinning disk confocal microscopy; type: ADME, cell-based; settings: mcf7, 0.75 h, 0.5 µM; method in brief: as §1
[11] = Displacement of [3H]DTG from Wistar Hannover rat liver sigma 2 receptor
[12] = Displacement of 2-(6-{1-[3-(4-Cyclohexylpiperazin-1-yl)propyl]-1,2,3,4-tetrahydronaphthalen-5-yloxy}hexyl)-5-dimethylamino-1H-isoindole-1,3(2H)-dione from sigma 2 receptor in human MCF7 cells after 45 mins by FACS analysis; type: cell-based
Method in brief: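 Intact, nonpermeabilized MCF7 cells incubated with competitor at 0.1 nmol/L–10 μmol/L followed by 100 nmol/L fluorescent σ2 tracer for 45 min at 37 °C. Washed twice with PBS, detached with dissociation solution, resuspended in PBS. Flow cytometry at 530 nm band-pass, 10 000 events; IC50 taken from displacement curve.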

[13] = Displacement of [3H]DTG from sigma 2 receptor in human MCF7 cells after 45 mins by FACS analysis; type: cell-based

Sigma non-opioid intracellular receptor 1, sequence (Q60492 whole entry): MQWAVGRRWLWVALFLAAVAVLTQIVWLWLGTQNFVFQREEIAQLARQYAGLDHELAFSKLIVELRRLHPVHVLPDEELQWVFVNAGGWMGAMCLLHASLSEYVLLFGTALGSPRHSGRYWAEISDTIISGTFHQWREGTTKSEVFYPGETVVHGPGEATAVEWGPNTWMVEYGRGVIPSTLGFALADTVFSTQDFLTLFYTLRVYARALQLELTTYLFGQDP

Structure (SMILES): CN(C)c1ccc2c(c1)C(=O)N(CCCCCCOc1cccc3c1CCCC3CCCN1CCN(C3CCCCC3)CC1)C2=O (stereo not given)
- Drug uptake [1]: Active
- Drug uptake (MCF7 [2]): Active
- Ki [3]: 5.37 nM
- Drug uptake (MCF7 [4]): Active
- Activity (MCF7 [5]): inactive
- Drug uptake [6]: Active
- Activity (MCF7 [7]): inactive
- Drug uptake [8]: Active
- Activity (MCF7 [9]): inactive
- Drug uptake [10]: Active
- Ki [11]: 6.9 nM

Structure (SMILES): O=[N+]([O-])c1ccc(NCCCCCCCCCCOc2cccc3c2CCCC3CCCN2CCN(C3CCCCC3)CC2)c2nonc12 (stereo not given)
- Ki [3]: 258 nM
- Ki [11]: 31.2 nM

Structure (SMILES): Nc1ccc2c3c(cccc13)C(=O)N(CCCCCCOc1cccc3c1CCCC3CCCN1CCN(C3CCCCC3)CC1)C2=O (stereo not given)
- Drug uptake [1]: Active
- Drug uptake (MCF7 [2]): Active
- Ki [3]: 156 nM
- Drug uptake (MCF7 [4]): Active
- Activity (MCF7 [5]): inactive
- Drug uptake [6]: Active
- Activity (MCF7 [7]): inactive
- Drug uptake [8]: Active
- Drug uptake [10]: Active
- Ki [11]: 6.57 nM

Structure (SMILES): COc1cccc2c1CCCC2CCCN1CCN(C2CCCCC2)CC1 (stereo not given)
- IC50 [12]: 4.27 nM
- IC50 [13]: 1.2 nM

Structure (SMILES): O=[N+]([O-])c1ccc(NCCCCCCOc2cccc3c2CCCC3CCCN2CCN(C3CCCCC3)CC2)c2nonc12 (stereo not given)
- Drug uptake [1]: Active
- Drug uptake (MCF7 [2]): Active
- Drug uptake (MCF7 [4]): Active
- Activity (MCF7 [5]): inactive
- Drug uptake [6]: Active
- Activity (MCF7 [7]): inactive
- Drug uptake [8]: Active
- Drug uptake [10]: Active

Structure (SMILES): CCN(CC)c1ccc2cc(/C=C/C3=[N+](CCCCCC(=O)NCCCCCCOc4cccc5c4CCCC5CCCN4CCN(C5CCCCC5)CC4)c4ccccc4C3(C)C)c(=O)oc2c1.[Br-] (stereo not given)
- Drug uptake [1]: Active
- Ki [3]: 235 nM
- Drug uptake (MCF7 [4]): Active
- Drug uptake [6]: Active
- Drug uptake [8]: Active
- Drug uptake [10]: Active
- Ki [11]: 161 nM
